High-throughput results as filed in PubChem BioAssay.
This is a sample that favours compounds with a hit; in the whole collection about 4.1% have one here.
KCNK9 inh = inhibitors of human KCNK9 two-pore domain potassium channel. Q9NPC2. B-score at 10 µM. AID 488922. HEK293 KCNK9, FluxOR thallium flux fluorescence; hits give low values. 1.2% of 310,000 active;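 active means ratio B-score over 3 SD below the library mean, with starting fluorescence within 5 SD of its mean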;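 further: negative B-score means less thallium flux so channel inhibition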
Target sequence (Q9NPC2 whole entry, looked up, the tested form may be a part): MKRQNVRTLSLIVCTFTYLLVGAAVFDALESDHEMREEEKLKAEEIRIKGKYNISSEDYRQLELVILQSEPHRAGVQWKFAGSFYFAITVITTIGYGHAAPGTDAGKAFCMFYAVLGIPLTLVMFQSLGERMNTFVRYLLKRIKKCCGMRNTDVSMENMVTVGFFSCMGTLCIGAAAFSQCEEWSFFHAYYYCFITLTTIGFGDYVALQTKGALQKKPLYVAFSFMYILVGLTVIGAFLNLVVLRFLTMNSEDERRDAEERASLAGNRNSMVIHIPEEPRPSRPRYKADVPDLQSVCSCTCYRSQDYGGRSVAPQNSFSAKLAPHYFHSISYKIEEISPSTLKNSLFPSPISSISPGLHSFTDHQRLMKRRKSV
KCNK3 inh = human KCNK3 channel inhibition, primary screen; 0.84% of 340,000 active; AID 602410; B-score at 10 µM; CHO-KCNK3 thallium flux, FluxOR fluorescence; hits give low values; O14649;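 active means B-score under library mean minus 4 SD, starting fluorescence ratio at most library mean plus 5 SD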;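 further: more negative B-score means stronger inhibition of thallium flux through KCNK3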
KCNQ1 block = blocks the human KCNQ1 potassium channel; P51787; CHO-K1 KCNQ1, FluxOR thallium flux fluorescence; hits give high values; B-score at 10 µM; 1.3% of 310,000 active;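 active means compounds whose thallium flux B-score, printed positive for inhibition, exceeds three library SD while starting fluorescence stays within three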;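 further: channel opened by potassium depolarization with thallium stimulus after 20 min compound exposure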
Cl transport mod = modulates chloride dependent transport by human KCC2 | Q9H2X9 | KCC2 cells, thallium flux FluoZin-2 fluorescence | B-score of Tl+ flux slope (higher = more flux/activation; lower = inhibition) at 10 µM | 2.2% of 190,000 active;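 active means thallium flux slope and its plate-corrected score both differing from the plate sample mean at a set confidence after two filtering rounds, in either direction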;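 further: slope of fluorescence scaled to starting intensity during 10 to 20 s after thallium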
KCNQ1 pot = potentiates or activates the human KCNQ1 potassium channel; P51787; CHO-K1 KCNQ1, thallium flux FluxOR fluorescence; hits give high values; B-score at 10 µM; 0.35% of 310,000 active;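 active means fluorescence ratio B-score, a plate-corrected score, at least three library SD, with initial intensity B-score within 5 SD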
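Assay system: CHO-K1 cells stably expressing KCNQ1; Medium: assay buffer with matched DMSO; Also added: K+/Tl+ depolarizing stimulus; Dosing: single dose; Timing: dye 90 min, compound 20 min, room temperature; Measured by: kinetic FluxOR thallium fluorescence, 10-s 1-Hz baseline, 110-s post-stimulus read; Read-out: peak-minus-minimum fluorescence over initial fluorescence, negative-control normalized, B-scored.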
hERG rescue = shields human hERG channel from block by proarrhythmic agents | Q12809 | CHO-hERG, FluxOR thallium flux, dofetilide IC70 present | activation (rescue from dofetilide block), less the hit threshold, % at 10 µM | 0.51% of 310,000 active | AID 1511;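 active means activation above the mean of controls blocked by dofetilide plus 5 SD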;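 further: thallium influx through hERG after potassium depolarization seen as dye fluorescence rise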
KCNK9 inh conf = human KCNK9 inhibitor confirmation; shares compounds with KCNK9 inh; HEK293 KCNK9 cells, FluxOR thallium flux fluorescence; inhibition, % at 10 µM; 43% of 4,900 active;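 active means thallium signal inhibited by more than 5 SD of the compound-free buffer control wells, on both duplicate plates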;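 further: 0% = assay buffer control wells without compound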
Kir21 sel = mouse Kir2.1 off-target activity of KCNK9 modulators; shares compounds with KCNK9 inh; Kir2.1 cells, FluxOR thallium flux fluorescence; inhibition, % at 10 µM; 4% of 4,900 active;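 active means thallium signal drop more than 5 SD beyond the mean of the no-compound control wells, seen in both duplicate plates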;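 further: signal is fluorescence rise after thallium addition divided by baseline fluorescence; plate controls were assay buffer only for no effect and full block by chlorpromazine control for full effect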
KCNK9 uninduced = second check of KCNK9 modulator effects in non-induced HEK293 cells; shares compounds with KCNK9 inh; FluxOR thallium flux; inhibition, % at 10 µM; 40% of 4,900 active; AID 492997;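 active means thallium signal drop beyond 5 SD of the untreated control mean, on both duplicate plates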;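 further: plate controls were buffer only IC0 wells for no effect and SID17386958 at its maximal inhibitory level for full effect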
KCNK3 confirm = human KCNK3 channel inhibition, confirmation assay; 99% of 2,400 active; CHO-KCNK3 thallium flux, FluxOR fluorescence; 0% buffer, 100% carvedilol maximal block; shares compounds with KCNK3 inh; ratio percent of control, % at 10 µM;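 active means ratio percent of control, averaged over triplicates, above buffer control mean plus 5 SD, cut at about 64% in these data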;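 further: ratio is the fluorescence rise from min to max over baseline after thallium stimulus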
KCNK3 noninduced = KCNK3 inhibitor counter-screen hit in non-induced cells; non-induced KCNK3 parental cells, FluxOR thallium flux; hits give low values; thallium flux ratio (lower = more inhibition) at 10 µM; AID 651747; 40% of 2,400 active; shares compounds with KCNK3 inh;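 active means thallium flux ratio, averaged over three wells, more than 5 SD below the buffer control mean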;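 further: host cells are CHO cells without KCNK3 induction; ratio is peak minus trough fluorescence over baseline then normalized to buffer controls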
* marks the source's active call; other numbers are inactive results; i = inactive; x = no result shown.

SMILES	KCNK9 inh	KCNK3 inh	KCNQ1 block	Cl transport mod	KCNQ1 pot	hERG rescue	KCNK9 inh conf	Kir21 sel	KCNK9 uninduced	KCNK3 confirm	KCNK3 noninduced
CCOc1cc(-c2nc(-c3ccccc3)c(-c3cc([N+](=O)[O-])ccc3C)[nH]2)ccc1O	-12*	-9.6*	7*	-0.14	i	-16	56%*	i	i	124*	0.12*
COc1ccccc1OCCCN1C(=O)C(=O)c2cccc(C)c21	-12*	-10*	i	-0.72	i	-15	49%*	i	i	112*	i
O=C(NC1CCCCC1)c1cc2ccccc2cc1O	-12*	-9.4*	i	-1.5	i	-13	26%*	i	i	107*	i
CN(CC(=O)Nc1ccc(F)c(F)c1F)C(=O)C1CSC2(C)CCC(=O)N12 (stereo not drawn)	x	i	x	x	x	x	x	x	x	x	x
O=c1c2cccnc2n(-c2ccccc2)n1Cc1c(Cl)cccc1Cl	i	i	i	-0.1	i	-3	x	x	x	x	x
O=C1CC(N2CCC(Cc3ccccc3)CC2)C(=O)N1CCc1ccccc1 (stereo not drawn)	i	i	i	-1.6	i	-1	i	i	i	x	x
CC1(C)CC(=O)CC2(C1)NCC(c1ccccc1)c1c2[nH]c2ccccc12 (stereo not drawn)	-15*	-9.3*	i	-0.77	i	-4	64%*	i	34%*	99*	i
CCOC(=O)COc1c(OC)cc(Cl)cc1C1Nc2ccccc2C(=O)N1c1cccc(C)c1 (stereo not drawn)	-9.1*	-9.7*	i	-0.87	i	-12	48%*	i	38%*	111*	i
COc1ccc(C)cc1NC(=O)n1ncc2cc(Cl)ccc21	i	i	i	x	i	-3	x	x	x	x	x
CN(CCOc1ccc(Cl)cc1)Cc1cccc(S(=O)(=O)N(C)C)c1	-9.7*	-9.2*	i	x	i	-8	45%*	i	52%*	103*	i
COc1cc(OC)c(OC)cc1CN1CCN(c2ccccc2OC)CC1	i	i	i	-0.19	i	-8	x	x	x	x	x
CNC[C@H](Cc1ccccc1)NC[C@@H](Cc1cccc2ccccc12)NCCc1ccc(C)cc1	-9.5*	i	11*	x	i	-28	70%*	76%*	58%*	x	x
c1cncc(C(c2nnnn2C2CCCC2)N2CCCC2)c1 (stereo not drawn)	i	i	i	0.84	i	-4	x	x	x	x	x
CCCS(=O)(=O)N1CCN=C1SCc1cccc2ccccc12	i	i	i	-1.4	i	-12	i	i	i	x	x
CCOC(=O)C1C(=O)C=C(/C=C/c2ccc(N(C)C)cc2)CC1c1ccccc1 (stereo not drawn)	-8.2*	i	8*	-1.4	i	-28	46%*	38%*	64%*	x	x
CCN(Cc1ccccc1)C(=O)COc1cc(=O)n(CC)c2ccccc12	i	i	i	0.49	i	-8	i	i	i	x	x
O=C1OC(c2ccccc2)(c2ccc(O)cc2)c2ccccc21 (stereo not drawn)	x	i	x	x	x	x	x	x	x	x	x
CCOC(=O)COc1c(OC)cc(Cl)cc1C1Nc2ccccc2C(=O)N1c1ccccc1 (stereo not drawn)	-11*	-11*	i	-0.82	i	-6	56%*	i	36%*	107*	0.14*
